Data: ChEMBL document CHEMBL4311937, “Repositioning Salirasib as a new antimalarial agent” (Medchemcomm, 2019)
Active and inactive are the calls of the source. No cut-off for these calls is given here.

Assays:
Vero = assay: Cytotoxicity against African green monkey Vero cells after 72 hrs by MTT assay; format: cell-based; settings: Chlorocebus sabaeus
Outline: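 Vero cells in DMEM with 10% FBS and penicillin/streptomycin, 37 °C, 5% CO₂, seeded at 3000 cells/well. Compounds came from 27 or 25 mM DMSO stocks diluted in medium, with matching DMSO controls. After 72 h, cells got 0.5 mg/mL MTT for 4 h at 37 °C; formazan was dissolved in DMSO and absorbance read at 562 nm.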

Erythrocyte [1] = assay: Hemolytic activity in erythrocytes (unknown origin) at 100 uM; format: ADME, cell-based
Plasmodium falciparum [2] = assay: Antimalarial activity against synchronized ring stage Plasmodium falciparum 3D7 transfected with nano-luciferase assessed as parasite growth inhibition at 200 uM after 72 hrs by Nano-Glo luciferase assay; format: functional, organism-based
[3] = Selectivity index, ratio of IC50 for African green monkey Vero cells to IC50 for synchronized ring stage Plasmodium falciparum 3D7 transfected with nano-luciferase; format: toxicity; settings: read-out: Ratio IC50
Erythrocyte [4] = assay: Hemolytic activity in erythrocytes (unknown origin) at 200 uM; format: ADME, cell-based
Plasmodium falciparum [5] = assay: Antimalarial activity against synchronized ring stage Plasmodium falciparum 3D7 transfected with nano-luciferase assessed as parasite growth inhibition after 72 hrs by Nano-Glo luciferase assay; format: functional, organism-based; settings: 3D7, 72 h
Outline: (§1)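 Assays started at 1% ring stage and 2% hematocrit, with serial RPMI dilutions from 20 mM ethanol stocks. Cultures were lysed with an equal volume of 0.02% saponin buffer containing Nano-Glo substrate, and luminescence was read for 30 s. IC50 was fitted by variable-slope nonlinear regression; 3 experiments ×3 technical replicates.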

Plasmodium falciparum [6] = assay: Antimalarial activity against synchronized ring stage Plasmodium falciparum 3D7 assessed as parasite growth inhibition measured after 24 to 96 hrs; format: functional, organism-based; settings: in the assay text read “24 to 72 hrs” for “24 to 96 hrs”
Outline: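 Sorbitol-synchronized 3D7 rings grown in RPMI-1640 with 0.5% Albumax I under 5% CO₂/5% O₂/90% N₂. Started at 1% ring stage, 2% hematocrit, with serial dilutions in RPMI from 20 mM ethanol stocks, plus ethanol solvent controls. Followed up to 72 h. Growth was read by SYBR Green I lysis-buffer staining (485/520 nm) and confirmed by Giemsa smears. IC50 came from variable-slope nonlinear regression; 3 experiments ×3 technical replicates.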

Plasmodium falciparum [7] = assay: Antimalarial activity against synchronized ring stage Plasmodium falciparum 3D7 transfected with nano-luciferase assessed as parasite growth inhibition after 48 hrs by Nano-Glo luciferase assay; format: functional, organism-based; settings: 3D7, 48 h
Outline: as §1, with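 “nLuc-exporting transfected 3D7 rings were sorbitol-synchronized and cultured in RPMI-1640/0.5% Albumax I under 5% CO₂/5% O₂/90% N₂. Assays” for “Assays”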

SMILES | Activity (Plasmodium falciparum [2]) | IC50 (Plasmodium falciparum [5]) [µM] | also measured
C/C(=C\Cn1cc(CSc2ccccc2C(=O)O)nn1)CCCC(C)CCCC(C)CCCC(C)C (centres undefined) | Active | 9.75 | IC50 (Vero): 34 µM; Activity (Erythrocyte [1]): Non-Toxic; selectivity ratio [3]: 3.67; Activity (Erythrocyte [4]): Toxic
CC(C)=CCC/C(C)=C/Cn1cc(CSc2ccccc2C(=O)O)nn1 | Active | > 200 | –
CCOC(=O)Cn1cc(CSc2ccccc2C(=O)O)nn1 | Active | > 200 | –
CC(C)=CCC/C(C)=C/CC/C(C)=C/Cn1cc(CSc2ccccc2C(=O)O)nn1 | Active | 26 | IC50 (Vero): > 200 µM; selectivity ratio [3]: > 7.7
O=C(O)c1ccccc1SC/C=C/c1ccccc1 | Active | > 200 | –
CC(C)=CCn1cc(CSc2ccccc2C(=O)O)nn1 | Active | > 200 | –
CCCCCCCCCCSc1ccccc1C(=O)O | Active | > 200 | –
O=C(O)c1ccccc1SCc1cn(C/C=C/c2ccccc2)nn1 | Active | 65.3 | IC50 (Vero): > 200 µM; selectivity ratio [3]: > 3.06
CCOC(=O)CCSc1ccccc1C(=O)O | Active | > 200 | –
O=C(O)c1ccccc1SCc1cn(Cc2ccc3ccccc3c2)nn1 | Active | 20.5 | IC50 (Vero): 143 µM; selectivity ratio [3]: 6.95
CC(C)=CCC/C(C)=C/CSc1ccccc1C(=O)O | Active | > 200 | –
O=C(O)c1ccccc1SCc1cn(CCCc2ccccc2)nn1 | Active | > 200 | –
CC(C)=CCC/C(C)=C/CC/C(C)=C/CSc1ccccc1C(=O)O [SALIRASIB] | Active | 20.3 | IC50 (Vero): 210 µM; selectivity ratio [3]: 10.3; IC50 (Plasmodium falciparum [6]): 14 µM
CC(C)=CCSc1ccccc1C(=O)O | Active | > 200 | –
O=C(O)c1ccccc1SCc1cn(C2CCCCC2)nn1 | Active | > 200 | –
C/C(=C\CSc1ccccc1C(=O)O)CCCC(C)CCCC(C)CCCC(C)C (centres undefined) | Active | 13.4 | IC50 (Vero): 52 µM; selectivity ratio [3]: 3.87
CCCCCCCCCCCCCn1cc(CSc2ccccc2C(=O)O)nn1 | Active | 19.8 | IC50 (Vero): 59 µM; selectivity ratio [3]: 2.99
C[C@H]1[C@H](OC(=O)CCC(=O)O)O[C@@H]2O[C@@]3(C)CC[C@H]4[C@H](C)CC[C@@H]1[C@@]24OO3 [ARTESUNATE] | – | – | IC50 (Plasmodium falciparum [7]): 0.00164 to 0.00174 µM
O=C(O)c1ccccc1SCc1cn(CCc2ccccc2)nn1 | Active | > 200 | –
O=C(O)c1ccccc1SC1CCCCC1 | Active | > 200 | –
CCCCCCCCn1cc(CSc2ccccc2C(=O)O)nn1 | Active | > 200 | –
CCOC(=O)CCn1cc(CSc2ccccc2C(=O)O)nn1 | Active | > 200 | –
O=C(O)c1ccccc1SCc1cn(Cc2ccccc2)nn1 | Active | > 200 | –
CCCCCCCCCCn1cc(CSc2ccccc2C(=O)O)nn1 | Active | > 200 | –
CCCCCCCCCCCCCCCCn1cc(CSc2ccccc2C(=O)O)nn1 | Active | 14.4 | IC50 (Vero): 27 µM; Activity (Erythrocyte [1]): Non-Toxic; selectivity ratio [3]: 1.86; Activity (Erythrocyte [4]): Toxic
C#CCSc1ccccc1C(=O)O | Active | > 200 | –
CCCCCCCCSc1ccccc1C(=O)O | Active | > 200 | –
